In brackets after ≈: the same amount, converted by molar mass. A value given as a limit tells only on which side of the number the result lay.

Common to all, as to type: functional
One assay relates to Enterococcus faecalis. Put plainly: Minimum inhibitory concentration against […] MGH-2. In short, it runs like this: (§1)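 Standard microdilution method against a panel of five Gram-negative and five Gram-positive bacterial strains. The MIC (µg/mL) was recorded for each strain.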
A further assay deals with Providencia rettgeri. As to the kind of experiment: Minimum inhibitory concentration against Providencia rettgeri M-1771. In short, it runs like this:
as §1

A further assay deals with Pseudomonas aeruginosa. Put plainly: Minimum inhibitory concentration against Pseudomonas aeruginosa UI-18. In short, it runs like this:
as §1

The next assay has as its system Escherichia coli. As to the kind of experiment: Minimum inhibitory concentration against Escherichia coli Vogel. The gist of the method: as §1
The test system of another assay is Streptococcus pyogenes. As to the kind of experiment: Minimum inhibitory concentration against Streptococcus pyogenes C-203. In short, it runs like this: as §1
A further assay concerns Klebsiella pneumoniae. Put plainly: Minimum inhibitory concentration against Klebsiella pneumoniae MGH-2. In short, it runs like this: as §1
For assay [1], the system named is Staphylococcus aureus. Put plainly: Minimum inhibitory concentration against Staphylococcus aureus UC-76. The gist of the method: as §1
Assay [2] has as its system Staphylococcus aureus. Put plainly: Minimum inhibitory concentration against Staphylococcus aureus H-228. The gist of the method: as §1
The next assay has as its system Enterobacter cloacae. Put plainly: Minimum inhibitory concentration against […] MA-2646. In short, it runs like this:
as §1

A further assay concerns Streptococcus pneumoniae. Put plainly: Minimum inhibitory concentration against Streptococcus pneumoniae SV-1. In short, it runs like this: as §1
Setting [3] is: Enterococcus faecalis, read-out: MIC.
Where [4] appears, read: Providencia rettgeri, read-out: MIC.
The mark [5] stands for this setting: Pseudomonas aeruginosa, read-out: MIC.
The mark [6] stands for this setting: Escherichia coli, read-out: MIC.
Where [7] appears, read: Streptococcus pyogenes, read-out: MIC.
The mark [8] stands for this setting: Klebsiella pneumoniae, read-out: MIC.
Setting [9] is: Staphylococcus aureus, read-out: MIC.
Where [10] appears, read: Enterobacter cloacae, read-out: MIC.
[11] abbreviates: Streptococcus pneumoniae, read-out: MIC.

Take `COC(=O)c1ccc(C2CN(c3c(F)cc4c(=O)c(C(=O)O)cn(C5CC5)c4c3F)CC2N)cc1` (stereo not given): the MIC is 0.4 µg/mL (≈ 0.827 µM) with Enterococcus faecalis (setting [3]); 1.6 µg/mL (≈ 3.31 µM) with Providencia rettgeri (setting [4]); 3.1 µg/mL (≈ 6.41 µM) with Pseudomonas aeruginosa (setting [5]); 0.4 µg/mL (≈ 0.827 µM) with Escherichia coli (setting [6]); 0.4 µg/mL (≈ 0.827 µM) with Streptococcus pyogenes (setting [7]); 0.8 µg/mL (≈ 1.65 µM) in the assay with Klebsiella pneumoniae (setting [8]). For the same compound, the MIC with Staphylococcus aureus [1] (setting [9]) was found to be 0.05 µg/mL (≈ 0.103 µM); in the assay on Staphylococcus aureus [2] (setting [9]), 0.1 µg/mL (≈ 0.207 µM); with Enterobacter cloacae (setting [10]), 0.4 µg/mL (≈ 0.827 µM); in the assay with Streptococcus pneumoniae (setting [11]) it was 0.4 µg/mL (≈ 0.827 µM).
On to `NC1CN(c2cc3c(cc2F)c(=O)c(C(=O)O)cn3C2CC2)CC1C1CC1` (stereo not given), for which the MIC in the assay with Enterococcus faecalis (setting [3]) came to 0.1 µg/mL (≈ 0.269 µM); with Providencia rettgeri (setting [4]), 0.1 µg/mL (≈ 0.269 µM); in the assay with Pseudomonas aeruginosa (setting [5]), 0.8 µg/mL (≈ 2.15 µM); in the assay on Escherichia coli (setting [6]) it was 0.05 µg/mL (≈ 0.135 µM); in the assay with Streptococcus pyogenes (setting [7]) it was 0.1 µg/mL (≈ 0.269 µM); with Klebsiella pneumoniae (setting [8]), 0.05 µg/mL (≈ 0.135 µM). Also, the MIC is ≤ 0.025 µg/mL in the assay on Staphylococcus aureus [1] (setting [9]), 0.1 µg/mL (≈ 0.269 µM) with Staphylococcus aureus [2] (setting [9]), 0.1 µg/mL (≈ 0.269 µM) in the assay on Enterobacter cloacae (setting [10]) and 0.1 µg/mL (≈ 0.269 µM) in the assay on Streptococcus pneumoniae (setting [11]).
Take `NCC1CN(c2c(F)cc3c(=O)c(C(=O)O)cn(C4CC4)c3c2F)CC1c1ccc(N)cc1` (stereo not given): the MIC with Enterococcus faecalis (setting [3]) came to 0.05 µg/mL (≈ 0.11 µM); with Providencia rettgeri (setting [4]), 0.2 µg/mL (≈ 0.44 µM); with Pseudomonas aeruginosa (setting [5]), 1.6 µg/mL (≈ 3.52 µM); with Escherichia coli (setting [6]) it was 0.1 µg/mL (≈ 0.22 µM); with Streptococcus pyogenes (setting [7]) it was 0.05 µg/mL (≈ 0.11 µM); in the assay with Klebsiella pneumoniae (setting [8]) it was 0.2 µg/mL (≈ 0.44 µM). The minimum inhibitory concentration (MIC) in the assay on Staphylococcus aureus [1] (setting [9]) is 0.025 µg/mL (≈ 0.055 µM); with Staphylococcus aureus [2] (setting [9]), 0.1 µg/mL (≈ 0.22 µM); in the assay with Enterobacter cloacae (setting [10]), 0.1 µg/mL (≈ 0.22 µM); in the assay with Streptococcus pneumoniae (setting [11]) it was 0.05 µg/mL (≈ 0.11 µM).
With `CN(C)c1ccc(C2CN(c3c(F)cc4c(=O)c(C(=O)O)cn(C5CC5)c4c3F)CC2N)cc1` (stereo not given), the MIC with Enterococcus faecalis (setting [3]) was 0.1 µg/mL (≈ 0.213 µM); in the assay on Providencia rettgeri (setting [4]) it was 0.4 µg/mL (≈ 0.854 µM); in the assay with Pseudomonas aeruginosa (setting [5]) it was 3.1 µg/mL (≈ 6.62 µM); in the assay on Escherichia coli (setting [6]), 0.2 µg/mL (≈ 0.427 µM); in the assay with Streptococcus pyogenes (setting [7]) it was 0.1 µg/mL (≈ 0.213 µM); in the assay on Klebsiella pneumoniae (setting [8]) it was 0.2 µg/mL (≈ 0.427 µM). Moreover, the minimal inhibitory concentration (MIC) was found to be 0.013 µg/mL (≈ 0.0277 µM) in the assay with Staphylococcus aureus [1] (setting [9]), 0.025 µg/mL (≈ 0.0534 µM) in the assay with Staphylococcus aureus [2] (setting [9]), 0.2 µg/mL (≈ 0.427 µM) with Enterobacter cloacae (setting [10]) and 0.1 µg/mL (≈ 0.213 µM) in the assay with Streptococcus pneumoniae (setting [11]).
Turning to `Nc1c(F)c(N2CC(N)C(c3ccccc3)C2)c(F)c2c1c(=O)c(C(=O)O)cn2C1CC1` (stereo not given), the MIC in the assay on Enterococcus faecalis (setting [3]) turned out to be 0.05 µg/mL (≈ 0.114 µM); in the assay on Providencia rettgeri (setting [4]) it was 0.1 µg/mL (≈ 0.227 µM); with Pseudomonas aeruginosa (setting [5]), 0.8 µg/mL (≈ 1.82 µM); in the assay with Escherichia coli (setting [6]), 0.025 µg/mL (≈ 0.0568 µM); with Streptococcus pyogenes (setting [7]), 0.1 µg/mL (≈ 0.227 µM); with Klebsiella pneumoniae (setting [8]), 0.05 µg/mL (≈ 0.114 µM). The minimal inhibitory concentration (MIC) in the assay with Staphylococcus aureus [1] (setting [9]) was determined as 0.006 µg/mL (≈ 0.0136 µM); with Staphylococcus aureus [2] (setting [9]), 0.013 µg/mL (≈ 0.0295 µM); with Enterobacter cloacae (setting [10]), 0.025 µg/mL (≈ 0.0568 µM); with Streptococcus pneumoniae (setting [11]) it was 0.05 µg/mL (≈ 0.114 µM).
With `NCC1CN(c2c(F)cc3c(=O)c(C(=O)O)cn(C4CC4)c3c2F)CC1c1ccco1` (stereo not given), the minimal inhibitory concentration (MIC) with Enterococcus faecalis (setting [3]) was found to be 0.013 µg/mL (≈ 0.0303 µM); with Providencia rettgeri (setting [4]), 0.1 µg/mL (≈ 0.233 µM); in the assay with Pseudomonas aeruginosa (setting [5]) it was 0.4 µg/mL (≈ 0.931 µM); in the assay with Escherichia coli (setting [6]), 0.05 µg/mL (≈ 0.116 µM); with Streptococcus pyogenes (setting [7]), 0.013 µg/mL (≈ 0.0303 µM); in the assay with Klebsiella pneumoniae (setting [8]), 0.1 µg/mL (≈ 0.233 µM). Also, the MIC in the assay with Staphylococcus aureus [1] (setting [9]) was found to be 0.003 µg/mL (≈ 0.00699 µM); in the assay with Staphylococcus aureus [2] (setting [9]) it was 0.025 µg/mL (≈ 0.0582 µM); in the assay with Enterobacter cloacae (setting [10]) it was 0.05 µg/mL (≈ 0.116 µM); with Streptococcus pneumoniae (setting [11]) it was 0.006 µg/mL (≈ 0.014 µM).
As for `NCC1CN(c2nc3c(cc2F)c(=O)c(C(=O)O)cn3C2CC2)CC1c1ccc(N)cc1` (cis isomer), the minimal inhibitory concentration (MIC) was 0.1 µg/mL (≈ 0.229 µM) in the assay on Enterococcus faecalis (setting [3]); 0.8 µg/mL (≈ 1.83 µM) in the assay on Providencia rettgeri (setting [4]); 1.6 µg/mL (≈ 3.66 µM) in the assay with Pseudomonas aeruginosa (setting [5]); 0.2 µg/mL (≈ 0.457 µM) in the assay with Escherichia coli (setting [6]); 0.05 µg/mL (≈ 0.114 µM) in the assay on Streptococcus pyogenes (setting [7]); 0.4 µg/mL (≈ 0.914 µM) in the assay on Klebsiella pneumoniae (setting [8]). Also, the MIC with Staphylococcus aureus [1] (setting [9]) came to 0.025 µg/mL (≈ 0.0571 µM); in the assay on Staphylococcus aureus [2] (setting [9]), 0.2 µg/mL (≈ 0.457 µM); in the assay with Enterobacter cloacae (setting [10]) it was 0.2 µg/mL (≈ 0.457 µM); with Streptococcus pneumoniae (setting [11]), 0.05 µg/mL (≈ 0.114 µM).
Consider `COc1ccccc1C1CN(c2nc3c(cc2F)c(=O)c(C(=O)O)cn3C2CC2)CC1N` (cis isomer), for which the minimum inhibitory concentration (MIC) is 0.8 µg/mL (≈ 1.82 µM) in the assay with Enterococcus faecalis; 3.1 µg/mL (≈ 7.07 µM) in the assay on Providencia rettgeri; > 3.1 µg/mL with Pseudomonas aeruginosa (setting [5]); 0.8 µg/mL (≈ 1.82 µM) against Escherichia coli; 1.6 µg/mL (≈ 3.65 µM) against Streptococcus pyogenes; 1.6 µg/mL (≈ 3.65 µM) in the assay with Klebsiella pneumoniae. The minimal inhibitory concentration (MIC) in the assay on Staphylococcus aureus [1] turned out to be 0.2 µg/mL (≈ 0.456 µM); with Staphylococcus aureus [2], 0.4 µg/mL (≈ 0.912 µM); with Enterobacter cloacae it was 0.8 µg/mL (≈ 1.82 µM); against Streptococcus pneumoniae, 0.8 µg/mL (≈ 1.82 µM).
`NCC1CN(c2nc3c(cc2F)c(=O)c(C(=O)O)cn3C2CC2)CC1c1ccc(N)cc1` (trans isomer): the MIC turned out to be 0.1 µg/mL (≈ 0.229 µM) with Enterococcus faecalis; 0.4 µg/mL (≈ 0.914 µM) against Providencia rettgeri; 1.6 µg/mL (≈ 3.66 µM) with Pseudomonas aeruginosa; 0.2 µg/mL (≈ 0.457 µM) against Escherichia coli; 0.05 µg/mL (≈ 0.114 µM) in the assay with Streptococcus pyogenes; 0.2 µg/mL (≈ 0.457 µM) in the assay on Klebsiella pneumoniae. For the same compound, the MIC with Staphylococcus aureus [1] was 0.05 µg/mL (≈ 0.114 µM); against Staphylococcus aureus [2], 0.4 µg/mL (≈ 0.914 µM); with Enterobacter cloacae, 0.2 µg/mL (≈ 0.457 µM); with Streptococcus pneumoniae, 0.05 µg/mL (≈ 0.114 µM).

Values taken from ChEMBL document CHEMBL1126564, “Synthesis and antimicrobial evaluation of a series of 7-[3-amino (or aminomethyl)-4-aryl (or cyclopropyl)-1-pyrrolidinyl]-4-quinolone- and -1,8-naphthyridone-3-carboxylic acids” (1993).
